# Bioassay records deposited in PubChem BioAssay by several laboratories.
# Shown are actives, neighbours in structure and some others; about 1.9% of the full set was active somewhere.
# Autophagy mod – autophagy modulators in MEF cells, primary screen, imaging, high-content, MEF GFP-LC3. MEF GFP-LC3 puncta imaging; test concentration mostly 10 µM. calls only at 10 µM (by protocol). actives 0.98% (n = 190,000). AID 463193, 2010;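 active = percentage of spot-positive cells more than 3 SD above its plate mean, without a fluorescence outlier flag or 80% toxicity; inconclusive = no clear call, values can overlap the other calls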;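 also: spot-positive cell cutoff set from DMSO-treated cells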
# Ins promoter up – insulin promoter activators in MIN6 cells, imaging, high-content screening, mouse beta cells; MIN6 insulin promoter-GFP reporter; hits give high values; z-score at 5 µM; actives 0.3% (n = 190,000); AID 1625, 2009;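 active = z-score above 3 at 5 µM with at least 500 cells counted in the well; inconclusive = wells under 500 cells, flagged as cytotoxic or low count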
# MT stabilizer – microtubule stabilizers in HeLa cells, primary screen, imaging, high-content imaging. HeLa tubulin immunostaining HCS, 24 h; share of cells brighter than vehicle mean+2SD. % tubulin-high responders, % at 10 µM. actives 0.83% (n = 200,000). AID 2205, 2009;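 active = plate Z-score above 3 for both tubulin-high and condensed-nucleus cell shares, with cell loss under 80%, at 10 µM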;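 also: anti alpha tubulin signal scored within the nucleus-defined area of each cell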
# bCat nuc transl – modulators of beta-catenin nuclear translocation, primary screen, imaging, HeLa cells, immunofluorescence, high-content | nuclear translocation activity, % at 5 µM | actives 0.3% (n = 190,000) | AID 1665, 2009;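 active = nuclear translocation activity above 50% at 5 µM, with a well cell count of 50 or more; inconclusive = wells under 50 cells across six images, flagged as toxic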;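 also: per-cell ratio of nuclear to cytoplasmic median beta-catenin stain intensity; plate controls were DMSO negative control for no effect and GSK-3 inhibitor IX positive control for full effect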
#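 System: HeLa cells, endogenous beta-catenin; compound dosing: 5 µM primary single dose, 0.1% DMSO, 0.02–20 µM confirmation series; incubation: 24 h compound exposure at 37°C, 5% CO2; signal: beta-catenin immunofluorescence imaging with DAPI; evaluation: % activation, nuclear-to-cytoplasmic median beta-catenin signal ratio per cell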
# An asterisk follows results filed as active; i = inactive; ? = inconclusive; nt = no result shown; + = active, no number.
SMILES,Autophagy mod,Ins promoter up,MT stabilizer,bCat nuc transl
CC(=O)Nc1cc2ccccc2oc1=O,i,0.28,1.2,0.7
Clc1ccc(C2=Nn3c(nnc3-c3n[nH]c4c3CCC4)SC2)cc1,+,-0.75,31.6*,3.9
N=c1c2c(-c3ccccc3)c(-c3ccccc3)n(Cc3ccccc3)c2ncn1CCO,+,0.26,2.7,-1.4
O=C(CC(Nc1ccccc1)c1ccccc1)C1CC1 (stereo not drawn),nt,-0.16,nt,-3.1
CC(C)C(=O)NC(=S)Nc1ccc(S(=O)(=O)N(C)Cc2ccccc2)cc1,i,-1.27,42.2*,1.6
CCc1ccc(-c2cn(C3CCCCC3)c(=S)[nH]2)cc1,i,nt,2.2,-0.8
O=c1oc2ccccc2cc1-c1nnc(NCc2ccco2)s1,i,-0.08,20.1*,nt
N#C/C(=C/c1ccc(N2CCCCCC2)o1)c1ccc(F)cc1,+,nt,6.5,nt
CCCCNS(=O)(=O)c1ccc(NC(=O)c2c(-c3ccccc3Cl)noc2C)cc1,i,0.39,2.0,nt
CCc1ccc2[nH]c(=O)c(CN(CCN(C)C)C(=O)Nc3ccccc3OC)cc2c1,i,-0.48,0.5,-9.0
CC1CCCN(C(=O)CSc2nc3ncccc3[nH]2)C1 (stereo not drawn),+,1.02,3.9,-0.6
CCN(CCn1cccn1)C(=O)CC1C(=O)NCCN1Cc1ccc(OC)c(OC)c1 (stereo not drawn),+,-0.49,2.2,0.4
COc1cccc(-c2nn(C)c3sc(C(=O)Nc4ccc5c(c4)OCCO5)cc23)c1,+,-0.93,3.4,-0.1
CCC(=O)c1ccc(OC(C)C(=O)NC2(C#N)CCCCC2)cc1 (stereo not drawn),i,nt,3.3,-1.2
O=C(NN=C1CCN(Cc2ccccc2)CC1)c1cccc(S(=O)(=O)Nc2ccccc2Cl)c1,i,3.03*,2.7,0.1
COc1ccc(-c2nc(Cn3c(SCc4cccc(F)c4)nc4ccncc43)c(C)o2)cc1OC,+,0.74,3.7,-2.5
Cn1c(NCCc2ccccc2)cc(=O)n(C)c1=O,i,0.33,2.1,0.3
COc1ccc2[nH]cc(C(=O)CN3CCN(C/C=C/c4ccccc4)CC3)c2c1,i,-1.35,3.1,-0.9
COc1ccc2cc(CN(CC3CCCO3)C(=O)Nc3ccccc3OC)c(=O)[nH]c2c1 (stereo not drawn),i,0.1,23.2*,-0.6
CCCCc1n(CC(=O)c2ccc(Cl)cc2)c2ccccc2[n+]1C,i,-0.84,3.2,-1.3
COc1ccc(CCNC(=O)CSc2ccc(Br)cc2)cc1OC,i,-0.31,1.7,0.3
O=C(O)c1ccccc1NSc1ccccc1[N+](=O)[O-],i,nt,1.5,1.2
COc1ccc2[nH]c(=O)c(CN(Cc3cccs3)Cc3nnnn3C(C)(C)C)cc2c1,i,-1.8,2.6,-1.4
COc1ccc(Cn2c(N)c(C#N)c3nc4ccccc4nc32)cc1OC,i,-0.65,1.2,nt
COc1ccc(C(=O)c2ccc(OC)cc2OC)cc1,nt,-0.12,nt,55.7*
SMILES,Autophagy mod,Ins promoter up,MT stabilizer,bCat nuc transl
O=C(NCCCn1ccnc1)C(Cc1ccc([N+](=O)[O-])cc1)N1C(=O)c2ccccc2C1=O (stereo not drawn),i,0.04,3.2,-1.5
Cc1cc(C)n(Cc2ccc(F)cc2)c(=O)c1C#N,i,0.84,3.6,1.2
CC1=C(C(=O)Nc2cc(C)ccc2C)C(c2cccs2)NC(=S)N1 (stereo not drawn),i,-0.15,1.4,0.4
CC1(C)N([O-])C2=C(c3ccccc3C2=O)[N+](=O)C1(C)C,i,-0.09,0.9,nt
N=c1c2c(-c3ccccc3)c(-c3ccccc3)n(Cc3ccco3)c2ncn1CCCn1ccnc1,i,?,3.1,4.9
Cc1oc(C)c2c(=O)ccc3c(c12)OC(N)=C(C#N)C3c1ccccc1 (stereo not drawn),+,nt,6.2,1.1
CCN(CC)C(=O)c1sc2nc(-c3cccs3)cc(-c3cccs3)c2c1N,nt,nt,nt,-3.7
CC(C)(C)c1cc2cccnc2n1Cc1cccc(Cl)c1,i,-0.82,1.7,0.3
CCCS(=O)c1nc(C)cc(C)c1S(C)(=O)=O (stereo not drawn),i,-0.09,1.0,-2.3
CCN(CC)C(=O)Cn1cnc([N+](=O)[O-])n1,i,-0.28,1.4,-0.1
c1ccc(Oc2cccc(OCCCCN3CCCC3)c2)cc1,i,-0.47,3.7,0.0
CCCCNc1ncnc2c1cnn2-c1ccc(Cl)cc1,i,-0.09,17.6*,47.8
Oc1ccccc1CN1CCCN(Cc2ccccc2O)C1,+,-0.27,3.4,0.8
O=C(c1c[nH]c(C(=O)N2CCN(c3ccccc3F)CC2)c1)c1cccc(Cl)c1Cl,i,0.88,23.1*,-0.5
Cc1ccc(N/C(N)=N/c2nc(CSc3nnc(C)s3)cc(=O)[nH]2)c(C)c1,i,0.69,12.5*,19.6
COc1cc(/C=N/NC(=O)c2cc(-c3ccc4c(c3)OCO4)n[nH]2)ccc1O,i,-0.08,3.1,1.0
N=c1c2c(-c3ccccc3)c(-c3ccccc3)n(Cc3ccco3)c2ncn1Cc1ccccc1,+,nt,5.4,nt
C=CCc1ccc(OCCOCCNCCCC)c(OC)c1,+,1.04,1.1,-0.5
O=C(Nc1ccc(Cl)c(Cl)c1)OCc1cncs1,i,nt,1.3,1.7
CCOc1ccccc1NC(=O)c1ccccc1-c1nc(-c2ccccc2)no1,i,-1.32,32.2*,1.6
CCOC(=O)c1cnc(SC)nc1Oc1cccc(NS(=O)(=O)c2ccc(C)cc2)c1,+,-0.51,14.5,0.3
CC(=O)c1nnn(-c2cccc(C#N)c2)c1C,nt,0.02,nt,-0.1
COc1ccc(-c2noc(CCC(=O)NCCCN3CCC(Cc4ccccc4)CC3)n2)cc1,+,-1.8,4.7,nt
CCc1ccc2[nH]c(=O)c(CN(Cc3ccc(OC)cc3)Cc3nnnn3CCOC)cc2c1,+,-2.79,3.4,0.8
Cc1nc2ccccc2n1CC(=O)OCC(=O)NC1CC1,+,-0.55,2.9,-1.4
SMILES,Autophagy mod,Ins promoter up,MT stabilizer,bCat nuc transl
CCC(CC)NC(=O)CON=C1c2ccccc2-c2ccccc21,i,0.1,2.7,1.9
CCN(CC)c1ccc(/C=C/c2cc(-c3ccccc3)c3ccccc3n2)cc1,nt,15.3*,nt,nt
CCN1C/C(=C/c2cccc([N+](=O)[O-])c2)C(=O)/C(=C/c2cccc([N+](=O)[O-])c2)C1,i,0.13,41.7*,12.6
CC(Nc1nc(N2CCNCC2)nc2ccccc12)c1ccccc1 (stereo not drawn),+,-1.44,4.2,-0.6
O=C(c1cccnc1)N1CCN(c2c(Cl)cccc2[N+](=O)[O-])CC1,i,0.56,1.0,3.3
N#C/C(=C/c1ccc(N2CCOCC2)o1)c1ccc(Br)cc1,+,nt,4.5,19.1
